Reference: ChEMBL document CHEMBL3769320, “Cell Penetrant Inhibitors of the KDM4 and KDM5 Families of Histone Lysine Demethylases. 2. Pyrido[3,4-d]pyrimidin-4(3H)-one Derivatives” (J Med Chem, 2016)

Key:
[1] = biological target: T1, Lysine-specific demethylase 4E (Homo sapiens, UniProt B2RXH2); assay: Inhibition of KDM4E (unknown origin) by RFMS assay
T1 sequence (B2RXH2 whole entry): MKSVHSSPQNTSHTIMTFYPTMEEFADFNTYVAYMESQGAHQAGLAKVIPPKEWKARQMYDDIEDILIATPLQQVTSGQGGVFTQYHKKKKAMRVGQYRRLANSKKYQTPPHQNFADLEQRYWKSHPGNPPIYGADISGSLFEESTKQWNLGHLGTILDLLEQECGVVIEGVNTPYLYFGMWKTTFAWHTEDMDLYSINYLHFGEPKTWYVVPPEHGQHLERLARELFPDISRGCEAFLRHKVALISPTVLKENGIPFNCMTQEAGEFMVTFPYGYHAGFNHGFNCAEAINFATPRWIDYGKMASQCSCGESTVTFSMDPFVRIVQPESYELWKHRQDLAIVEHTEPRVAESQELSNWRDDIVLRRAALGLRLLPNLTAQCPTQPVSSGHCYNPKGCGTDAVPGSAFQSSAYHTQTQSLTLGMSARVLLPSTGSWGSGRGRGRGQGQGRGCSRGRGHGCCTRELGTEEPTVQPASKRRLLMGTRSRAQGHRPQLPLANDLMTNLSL

[2] = biological target: T2, Lysine-specific demethylase 4C (Homo sapiens, UniProt Q9H3R0); assay: Inhibition of N-terminal his-tagged human KDM4C expressed in Escherichia coli BL21(DE3) using trimethylated peptide substrate by RFMS assay
T2 sequence (Q9H3R0 whole entry): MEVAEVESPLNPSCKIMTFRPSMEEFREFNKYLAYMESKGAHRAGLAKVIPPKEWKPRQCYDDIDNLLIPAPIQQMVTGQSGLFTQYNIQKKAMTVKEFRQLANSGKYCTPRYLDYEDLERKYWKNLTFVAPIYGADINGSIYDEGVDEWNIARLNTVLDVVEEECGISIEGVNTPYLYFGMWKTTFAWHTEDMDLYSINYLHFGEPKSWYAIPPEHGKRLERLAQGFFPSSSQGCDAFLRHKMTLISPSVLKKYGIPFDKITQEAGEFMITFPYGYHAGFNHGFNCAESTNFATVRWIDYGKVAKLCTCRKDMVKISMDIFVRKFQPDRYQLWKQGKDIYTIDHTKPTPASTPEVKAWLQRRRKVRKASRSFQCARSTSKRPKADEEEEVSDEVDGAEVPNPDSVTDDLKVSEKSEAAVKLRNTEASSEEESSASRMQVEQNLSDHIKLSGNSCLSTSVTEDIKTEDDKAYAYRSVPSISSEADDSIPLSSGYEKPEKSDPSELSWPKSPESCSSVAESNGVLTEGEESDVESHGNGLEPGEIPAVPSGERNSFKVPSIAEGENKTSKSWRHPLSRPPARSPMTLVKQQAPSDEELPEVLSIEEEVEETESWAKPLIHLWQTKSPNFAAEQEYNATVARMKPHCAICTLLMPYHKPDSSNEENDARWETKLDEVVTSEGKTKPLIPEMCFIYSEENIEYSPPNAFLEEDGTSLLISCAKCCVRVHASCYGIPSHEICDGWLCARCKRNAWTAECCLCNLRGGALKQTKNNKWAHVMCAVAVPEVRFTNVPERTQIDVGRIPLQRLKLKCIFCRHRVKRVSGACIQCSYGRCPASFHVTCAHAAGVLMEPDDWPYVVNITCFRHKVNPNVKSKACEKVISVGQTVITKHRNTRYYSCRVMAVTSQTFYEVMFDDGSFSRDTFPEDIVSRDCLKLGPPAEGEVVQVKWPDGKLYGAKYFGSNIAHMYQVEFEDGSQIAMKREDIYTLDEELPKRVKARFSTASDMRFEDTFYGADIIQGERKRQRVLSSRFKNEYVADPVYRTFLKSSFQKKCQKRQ

[3] = biological target: T3, Lysine-specific demethylase 5C (Homo sapiens, UniProt P41229); assay: Inhibition of KDM5C catalytic domain (1 -764 aa) (unknown origin) expressed in Sf9 cells using H3K4Me3 peptide as substrate by RFMS assay
physchem = settings: buffer, pH 7.4
[4] = biological target: T2, Lysine-specific demethylase 4C; assay: Inhibition of N-terminal HALO-tagged full-length human KDM4C transfected in U2OS cells assessed as inhibition of H3K9Me3 demethylation for 24 hrs
[5] = biological target: T4, Lysine-specific demethylase 4A (Homo sapiens, UniProt O75164); assay: Inhibition of KDM4A (unknown origin) by RFMS assay
T4 sequence (O75164 whole entry): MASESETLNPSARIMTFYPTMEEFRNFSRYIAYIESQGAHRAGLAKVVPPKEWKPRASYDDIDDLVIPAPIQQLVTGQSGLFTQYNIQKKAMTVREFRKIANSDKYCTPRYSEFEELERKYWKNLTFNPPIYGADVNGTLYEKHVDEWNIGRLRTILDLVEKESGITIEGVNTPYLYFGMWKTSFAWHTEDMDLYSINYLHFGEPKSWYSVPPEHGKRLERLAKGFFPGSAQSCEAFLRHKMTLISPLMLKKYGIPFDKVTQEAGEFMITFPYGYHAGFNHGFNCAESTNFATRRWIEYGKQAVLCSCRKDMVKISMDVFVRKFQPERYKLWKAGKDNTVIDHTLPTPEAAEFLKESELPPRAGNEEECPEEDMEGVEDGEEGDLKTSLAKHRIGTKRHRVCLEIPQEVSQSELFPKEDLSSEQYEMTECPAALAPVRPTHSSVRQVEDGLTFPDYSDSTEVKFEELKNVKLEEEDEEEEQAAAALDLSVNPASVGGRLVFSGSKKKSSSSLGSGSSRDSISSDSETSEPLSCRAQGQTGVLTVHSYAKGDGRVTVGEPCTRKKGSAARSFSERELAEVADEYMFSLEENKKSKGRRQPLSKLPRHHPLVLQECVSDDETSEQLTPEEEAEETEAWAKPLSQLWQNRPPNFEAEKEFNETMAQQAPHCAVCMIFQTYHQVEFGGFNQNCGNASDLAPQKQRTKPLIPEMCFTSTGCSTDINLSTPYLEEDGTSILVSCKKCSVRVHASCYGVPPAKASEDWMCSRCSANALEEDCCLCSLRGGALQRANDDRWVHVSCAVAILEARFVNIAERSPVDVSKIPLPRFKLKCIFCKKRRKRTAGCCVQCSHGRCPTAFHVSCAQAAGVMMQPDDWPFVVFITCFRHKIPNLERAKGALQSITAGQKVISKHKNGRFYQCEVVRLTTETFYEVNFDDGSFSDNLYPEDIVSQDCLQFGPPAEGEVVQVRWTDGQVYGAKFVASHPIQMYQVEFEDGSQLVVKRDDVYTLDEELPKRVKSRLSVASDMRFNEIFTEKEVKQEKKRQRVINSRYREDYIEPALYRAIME

[6] = biological target: T5, Lysine-specific demethylase 4D (Homo sapiens, UniProt Q6B0I6); assay: Inhibition of KDM4D (unknown origin) by RFMS assay
T5 sequence (Q6B0I6 whole entry): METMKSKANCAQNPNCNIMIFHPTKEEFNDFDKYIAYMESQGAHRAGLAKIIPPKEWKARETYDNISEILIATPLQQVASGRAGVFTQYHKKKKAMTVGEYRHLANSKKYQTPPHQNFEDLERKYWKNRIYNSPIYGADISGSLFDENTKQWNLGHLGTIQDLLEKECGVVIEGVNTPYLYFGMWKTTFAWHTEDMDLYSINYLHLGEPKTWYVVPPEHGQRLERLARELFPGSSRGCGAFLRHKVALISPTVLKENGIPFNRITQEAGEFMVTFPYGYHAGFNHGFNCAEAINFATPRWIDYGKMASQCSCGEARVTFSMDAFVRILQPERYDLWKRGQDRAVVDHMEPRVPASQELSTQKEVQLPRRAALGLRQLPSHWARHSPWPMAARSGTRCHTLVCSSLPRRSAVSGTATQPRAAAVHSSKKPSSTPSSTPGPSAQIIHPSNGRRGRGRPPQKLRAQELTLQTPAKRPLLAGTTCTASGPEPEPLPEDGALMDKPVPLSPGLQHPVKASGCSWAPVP

[7] = biological target: T3, Lysine-specific demethylase 5C; assay: Inhibition of human KDM5C transfected in U2OS cells assessed as inhibition of […] demethylation for 24 hrs; format: cell-based
Procedure, shortened: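 High-content cell imaging assay in U2OS cells overexpressing KDM5C, the same cell type as the KDM4C cellular mechanistic assay. Cellular potency reported as pIC50.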

[8] = biological target: T2, Lysine-specific demethylase 4C; assay: Inhibition of N-terminal his-tagged full-length human KDM4C transfected in U2OS cells assessed as inhibition of H3K9Me3 demethylation for 24 hrs; format: cell-based
Prolyl hydroxylase EGLN3 = Prolyl hydroxylase EGLN3 (Homo sapiens, UniProt Q9H6Z9); assay: Inhibition of full-length EGLN3 (unknown origin) expressed in Escherichia coli BL21(DE3) cells by HTRF assay
[9] = biological target: Lysine-specific demethylase 6B (Homo sapiens, UniProt O15054); assay: Inhibition of KDM6B (unknown origin) by RFMS assay
Lysine-specific demethylase 6B, sequence (O15054 whole entry): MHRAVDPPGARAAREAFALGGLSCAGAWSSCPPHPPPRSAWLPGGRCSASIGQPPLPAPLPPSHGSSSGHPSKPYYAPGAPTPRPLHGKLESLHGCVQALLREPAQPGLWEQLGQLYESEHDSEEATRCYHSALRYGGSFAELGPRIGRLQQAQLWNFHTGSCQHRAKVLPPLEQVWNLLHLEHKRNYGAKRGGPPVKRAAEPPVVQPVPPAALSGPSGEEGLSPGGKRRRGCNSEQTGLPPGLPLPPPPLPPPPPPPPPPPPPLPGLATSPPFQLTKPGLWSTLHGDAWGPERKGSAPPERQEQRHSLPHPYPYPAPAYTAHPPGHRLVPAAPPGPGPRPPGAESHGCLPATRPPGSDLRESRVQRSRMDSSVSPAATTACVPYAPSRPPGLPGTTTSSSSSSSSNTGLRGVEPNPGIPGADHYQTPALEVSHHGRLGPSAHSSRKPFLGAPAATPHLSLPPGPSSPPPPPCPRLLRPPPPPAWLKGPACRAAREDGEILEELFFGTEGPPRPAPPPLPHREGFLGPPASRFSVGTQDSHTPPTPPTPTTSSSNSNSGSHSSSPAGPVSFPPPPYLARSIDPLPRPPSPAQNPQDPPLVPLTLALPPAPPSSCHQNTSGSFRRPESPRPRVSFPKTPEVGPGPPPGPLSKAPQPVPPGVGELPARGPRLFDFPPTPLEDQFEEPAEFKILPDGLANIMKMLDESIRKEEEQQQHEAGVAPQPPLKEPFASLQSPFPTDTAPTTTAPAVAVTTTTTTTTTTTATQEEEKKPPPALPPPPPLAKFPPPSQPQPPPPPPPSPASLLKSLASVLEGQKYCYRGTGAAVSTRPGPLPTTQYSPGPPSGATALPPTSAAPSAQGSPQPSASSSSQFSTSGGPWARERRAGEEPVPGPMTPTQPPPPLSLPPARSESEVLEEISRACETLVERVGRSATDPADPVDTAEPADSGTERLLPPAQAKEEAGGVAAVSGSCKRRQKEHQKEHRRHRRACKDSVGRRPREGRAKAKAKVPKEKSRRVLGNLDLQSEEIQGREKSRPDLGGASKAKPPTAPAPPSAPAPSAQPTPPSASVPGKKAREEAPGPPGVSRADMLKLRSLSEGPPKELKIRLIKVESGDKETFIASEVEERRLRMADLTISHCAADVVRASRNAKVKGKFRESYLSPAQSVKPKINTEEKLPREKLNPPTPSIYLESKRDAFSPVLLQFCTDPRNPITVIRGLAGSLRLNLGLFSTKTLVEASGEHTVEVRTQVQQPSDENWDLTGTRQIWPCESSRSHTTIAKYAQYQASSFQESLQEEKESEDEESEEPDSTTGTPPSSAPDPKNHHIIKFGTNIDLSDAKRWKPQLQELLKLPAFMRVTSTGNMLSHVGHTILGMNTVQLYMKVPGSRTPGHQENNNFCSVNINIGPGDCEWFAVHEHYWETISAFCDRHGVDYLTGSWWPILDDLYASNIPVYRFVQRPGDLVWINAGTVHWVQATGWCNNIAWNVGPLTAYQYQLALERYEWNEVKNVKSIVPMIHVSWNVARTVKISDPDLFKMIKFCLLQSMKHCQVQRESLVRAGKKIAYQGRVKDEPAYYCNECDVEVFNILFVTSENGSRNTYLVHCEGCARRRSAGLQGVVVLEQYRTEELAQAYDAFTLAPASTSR

T3 sequence (P41229 whole entry, the tested form may be a part): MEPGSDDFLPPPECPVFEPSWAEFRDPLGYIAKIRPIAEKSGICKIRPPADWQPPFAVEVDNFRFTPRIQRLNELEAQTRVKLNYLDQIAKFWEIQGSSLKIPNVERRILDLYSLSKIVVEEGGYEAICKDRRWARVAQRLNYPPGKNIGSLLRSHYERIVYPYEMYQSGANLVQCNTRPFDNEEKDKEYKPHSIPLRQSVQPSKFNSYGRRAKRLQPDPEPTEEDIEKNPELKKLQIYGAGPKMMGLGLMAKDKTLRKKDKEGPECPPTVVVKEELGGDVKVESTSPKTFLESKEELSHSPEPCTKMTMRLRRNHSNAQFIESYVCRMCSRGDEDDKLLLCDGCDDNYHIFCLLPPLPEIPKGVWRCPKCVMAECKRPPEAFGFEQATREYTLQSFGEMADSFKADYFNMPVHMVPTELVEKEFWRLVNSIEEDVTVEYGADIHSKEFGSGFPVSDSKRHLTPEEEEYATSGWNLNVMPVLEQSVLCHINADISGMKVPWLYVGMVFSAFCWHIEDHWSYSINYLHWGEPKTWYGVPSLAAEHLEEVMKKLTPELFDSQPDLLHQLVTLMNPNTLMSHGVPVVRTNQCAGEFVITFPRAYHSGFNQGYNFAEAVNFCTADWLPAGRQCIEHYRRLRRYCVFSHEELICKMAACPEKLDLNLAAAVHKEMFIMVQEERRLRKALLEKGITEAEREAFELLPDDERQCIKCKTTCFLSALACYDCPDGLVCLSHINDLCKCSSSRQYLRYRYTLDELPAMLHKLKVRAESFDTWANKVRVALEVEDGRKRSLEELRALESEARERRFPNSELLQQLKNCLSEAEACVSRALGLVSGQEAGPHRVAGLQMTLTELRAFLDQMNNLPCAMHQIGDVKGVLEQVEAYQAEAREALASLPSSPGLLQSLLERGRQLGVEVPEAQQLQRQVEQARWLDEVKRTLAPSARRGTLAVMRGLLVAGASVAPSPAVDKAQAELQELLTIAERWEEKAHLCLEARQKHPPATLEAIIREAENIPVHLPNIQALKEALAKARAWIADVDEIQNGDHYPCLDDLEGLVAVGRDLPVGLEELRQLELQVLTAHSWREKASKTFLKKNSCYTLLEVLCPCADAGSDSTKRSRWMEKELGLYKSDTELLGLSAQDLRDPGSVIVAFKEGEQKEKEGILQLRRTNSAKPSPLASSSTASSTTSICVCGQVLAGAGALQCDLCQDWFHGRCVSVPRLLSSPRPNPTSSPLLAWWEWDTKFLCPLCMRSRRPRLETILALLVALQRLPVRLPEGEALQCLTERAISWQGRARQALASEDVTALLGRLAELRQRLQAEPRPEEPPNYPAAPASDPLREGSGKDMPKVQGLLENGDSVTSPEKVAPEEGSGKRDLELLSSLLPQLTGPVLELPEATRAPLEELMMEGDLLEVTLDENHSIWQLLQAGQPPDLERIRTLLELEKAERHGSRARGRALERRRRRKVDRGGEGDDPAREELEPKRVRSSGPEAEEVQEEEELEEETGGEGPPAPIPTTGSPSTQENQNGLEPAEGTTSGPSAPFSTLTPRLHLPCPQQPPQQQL
Prolyl hydroxylase EGLN3, sequence (Q9H6Z9 whole entry): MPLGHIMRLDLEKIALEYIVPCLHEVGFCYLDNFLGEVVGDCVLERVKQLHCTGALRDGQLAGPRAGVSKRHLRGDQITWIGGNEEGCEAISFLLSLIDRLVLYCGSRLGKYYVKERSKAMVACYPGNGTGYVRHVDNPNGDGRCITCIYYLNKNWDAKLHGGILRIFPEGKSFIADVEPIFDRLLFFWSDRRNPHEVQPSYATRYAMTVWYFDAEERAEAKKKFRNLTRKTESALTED

Row | SMILES | IC50 [2] [nM] | logD (physchem) | IC50 [8] [nM] | other results
1 | Nc1cnccc1C(=O)O |  |  |  | IC50 [1]: 1260 nM
2 | O=c1[nH]c(-c2ccccc2)nc2cnccc12 | 20000 |  |  | 
3 | CC(C)c1ccc(Oc2nc3cnccc3c(=O)[nH]2)cn1 | 1000 | 1.5 |  | IC50 [3]: 126 nM; IC50 [4]: 2000 nM; IC50 [1]: 398 nM; IC50 [5]: 1580 nM; IC50 [6]: 631 nM; IC50 ([7]; read-out: pIC50 (converted)): 50100 nM
4 | O=c1[nH]ncc2cnccc12 | > 100000 |  |  | 
5 | O=c1[nH]c(Oc2cnn(-c3ccccc3)c2)nc2cnccc12 | 398 | 1.9 | 3980 | 
6 | O=c1[nH]ccc2cnccc12 | > 100000 |  |  | 
7 | Cn1cc(Oc2nc3cnccc3c(=O)[nH]2)cn1 | 398 | -0.3 | 7940 | 
8 | COc1cccc(Cn2cc(Oc3nc4cnccc4c(=O)[nH]3)cn2)c1 | 631 | 2 | 6310 | 
9 | O=c1[nH]c(Oc2cnn(C3CCCC3)c2)nc2cnccc12 | 631 | 1.7 |  | IC50 [3]: 126 nM; IC50 [4]: 2000 nM; IC50 [1]: 398 nM; IC50 [5]: 794 nM; IC50 [6]: 501 nM; IC50 ([7]; read-out: IC50): 2500 nM; IC50 ([7]; read-out: pIC50 (converted)): 5010 nM; IC50 (Prolyl hydroxylase EGLN3): > 100000 nM; IC50 [9]: > 100000 nM
10 | O=c1[nH]c(Oc2cnn(C3CCCCC3)c2)nc2cnccc12 | 398 | 2.2 | 3980 | 
11 | O=c1[nH]c(-c2cncc(F)c2)nc2cnccc12 | 2000 |  |  | 
12 | CC(C)n1cc(Oc2nc3cnccc3c(=O)[nH]2)cn1 | 501 | 0.7 | 5010 | 
13 | O=c1[nH]c(Oc2cnn(C3CCCCCC3)c2)nc2cnccc12 | 501 | 2.9 | 2510 | 
14 | O=c1ncn(Cc2ccccc2)c2cnccc12 | 25100 |  |  | 
15 | O=c1[nH]c(OCc2ccccc2)nc2cnccc12 | 2000 | 2.8 | > 100000 | 
16 | O=c1[nH]c(Oc2cnn(Cc3cccnc3)c2)nc2cnccc12 | 631 | 0.3 | 12600 | 

Row | SMILES | IC50 [2] [nM] | logD (physchem) | IC50 [8] [nM] | other results
17 | O=c1[nH]c(Oc2ccc(Cl)cc2)nc2cnccc12 | 501 |  | 10000 | 
18 | Cc1nn(C)cc1Oc1nc2cnccc2c(=O)[nH]1 | 2510 | 0 | > 100000 | 
19 | O=c1[nH]c(OC2CCCCC2)nc2cnccc12 | 3160 | 3.7 | 25100 | 
20 | O=c1[nH]c(-c2cccnc2)nc2cnccc12 | 7940 |  |  | 
21 | Cc1c(Oc2nc3cnccc3c(=O)[nH]2)cnn1C | 2000 | -0.2 |  | 
22 | O=c1[nH]c(OCC2CCCCC2)nc2cnccc12 | 3160 | 4.5 | > 100000 | 
23 | O=c1[nH]c(Oc2cccc(O)c2)nc2cnccc12 | 200 | 0.3 | 10000 | 
24 | O=c1[nH]c(Oc2cnn(Cc3ccccc3)c2)nc2ncccc12 | > 100000 |  | > 100000 | IC50 [3]: 31600 nM; IC50 [1]: > 100000 nM; IC50 [5]: > 100000 nM; IC50 [6]: > 100000 nM; IC50 ([7]; read-out: pIC50 (converted)): > 100000 nM; IC50 (Prolyl hydroxylase EGLN3): > 100000 nM; IC50 [9]: > 100000 nM
25 | O=c1[nH]c(Oc2ccc(Cl)c(O)c2)nc2cnccc12 | 398 | 1.1 |  | IC50 [3]: 200 nM; IC50 [4]: 2000 nM; IC50 [1]: 126 nM; IC50 [5]: 398 nM; IC50 [6]: 316 nM; IC50 ([7]; read-out: pIC50 (converted)): 31600 nM; IC50 (Prolyl hydroxylase EGLN3): > 100000 nM; IC50 [9]: > 100000 nM
26 | O=c1[nH]c(Oc2cn[nH]c2)nc2cnccc12 | 398 | -0.6 | 7940 | 
27 | O=c1[nH]c(Oc2cccnc2)nc2cnccc12 | 501 | -0.2 | 12600 | 
28 | O=c1ncn(CCCc2ccccc2)c2cnccc12 | ≥ 100000 |  |  | 
29 | O=c1[nH]c(Oc2cnn(Cc3ccccc3)c2)nc2cnccc12 | 501 | 1.8 | 5010 | IC50 [3]: 63.1 nM; IC50 [4]: 2000 nM; IC50 [1]: 501 nM; IC50 [5]: 631 nM; IC50 [6]: 398 nM; IC50 ([7]; read-out: pIC50 (converted)): 3980 nM; IC50 (Prolyl hydroxylase EGLN3): > 100000 nM; IC50 [9]: > 100000 nM
30 | O=c1[nH]c(Oc2ccccc2)nc2cnccc12 | 631 | 1.2 | 12600 | 
31 | O=c1[nH][nH]c2cnccc12 | > 100000 |  |  | 
